Assay [1] addresses T1, cGMP-dependent 3',5'-cyclic phosphodiesterase (Bos taurus, UniProt P14099).
T1 sequence (P14099 whole entry): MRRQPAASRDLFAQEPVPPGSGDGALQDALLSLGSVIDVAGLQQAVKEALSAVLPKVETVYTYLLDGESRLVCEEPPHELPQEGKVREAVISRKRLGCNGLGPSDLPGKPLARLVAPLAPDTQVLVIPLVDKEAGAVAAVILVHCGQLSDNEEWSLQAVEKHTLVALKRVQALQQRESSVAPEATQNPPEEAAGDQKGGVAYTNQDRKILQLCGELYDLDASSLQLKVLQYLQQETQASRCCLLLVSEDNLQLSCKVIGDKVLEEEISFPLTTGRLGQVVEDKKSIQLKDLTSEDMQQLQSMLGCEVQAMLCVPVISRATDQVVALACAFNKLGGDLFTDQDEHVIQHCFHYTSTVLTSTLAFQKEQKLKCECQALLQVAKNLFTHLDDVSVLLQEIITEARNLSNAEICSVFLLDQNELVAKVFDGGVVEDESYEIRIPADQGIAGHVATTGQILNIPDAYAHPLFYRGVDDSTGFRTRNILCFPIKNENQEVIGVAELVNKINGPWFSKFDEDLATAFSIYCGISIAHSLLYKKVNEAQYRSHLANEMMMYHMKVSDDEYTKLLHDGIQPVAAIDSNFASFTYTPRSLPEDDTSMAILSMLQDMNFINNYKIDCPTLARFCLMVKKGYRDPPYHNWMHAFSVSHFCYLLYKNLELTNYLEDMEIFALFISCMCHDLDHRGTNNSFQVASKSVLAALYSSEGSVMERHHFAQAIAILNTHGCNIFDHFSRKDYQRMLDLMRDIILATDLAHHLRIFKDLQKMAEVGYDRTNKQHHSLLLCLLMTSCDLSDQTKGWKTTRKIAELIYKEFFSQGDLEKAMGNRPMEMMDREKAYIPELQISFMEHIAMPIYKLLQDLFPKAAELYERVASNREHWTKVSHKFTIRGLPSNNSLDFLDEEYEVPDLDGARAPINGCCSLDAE
As to the kind of experiment: Inhibition of bovine adrenal gland Phosphodiesterase 2 (PDE2). In outline: (§1)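 Boiled, then snake-venom nucleotidase for 30 min at 37 °C, methanol stop, Dowex separation, scintillation counting. IC50 from log concentration-inhibition curve (≥4 points), mean of ≥2 duplicate experiments.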

Assay [2] addresses Phosphodiesterase 3 (Canis familiaris). The assay is described as follows: Inhibitory activity against canine heart Phosphodiesterase 3 (PDE3).
Assay [3] has as its target Phosphodiesterase 4 (Canis familiaris). The assay is described as follows: Inhibition of canine lung Phosphodiesterase 4 (PDE4).
In assay [4] the target is cGMP-specific 3',5'-cyclic phosphodiesterase (Canis lupus familiaris, UniProt O77746). As to the kind of experiment: Inhibitory activity against canine lung Phosphodiesterase 5 (PDE5). The method in brief:
as §1

Assay [5] is described as follows: Relaxant effect on isolated rabbit corpus cavernosum. The note with it: target entry is the homologue from another species. Format: functional, tissue-based, Oryctolagus cuniculus.
For another assay, the target named is Phosphodiesterase 1 (Rattus norvegicus, UniProt Q63421+Q9EPR9+Q01066). The assay is described as follows: Inhibitory activity against rat heart Phosphodiesterase 1(PDE1). The format is protein assay.

Some results are limits rather than exact numbers.

As usually defined, the IC50 is the concentration that gives 50% inhibition. A higher IC50 goes with weaker potency in that assay. The term EC30 denotes the concentration needed for an effect of 30%. A lower EC30 goes with an effect from little substance. Turning to `COC(=O)c1c(-c2cc(OC)c(OC)c(OC)c2)c2ccc(OCc3ccncc3)cc2c(=O)n1-c1ccc(N)cc1.Cl.Cl`, the IC50 in assay [1] is over 10 µM; in assay [2] it was over 10 µM; in assay [3], 7 µM; in assay [4], 0.0031 µM; against Phosphodiesterase 1 it was 9.5 µM. Further, the EC30 in assay [5] came to 0.012 µM.

These data come from ChEMBL document CHEMBL1134770, “Novel, potent, and selective phosphodiesterase 5 inhibitors: synthesis and biological activities of a series of 4-aryl-1-isoquinolinone derivatives” (J Med Chem, 2001).
